PostGolgi ctrl: growth inhibition of yeast control strain, primary screen, counter-screen for post-Golgi transport modulator project | efflux-deficient yeast background strain, growth absorbance A615, 16 h | inhibition, % at 10 µM | 98,000 compounds, 5% hits
Pyk2 oligo antag: antagonists of Pyk2 self-association, primary screen, Q293 cells, FERM NanoBiT luminescence, HTS | active compounds read low | z-score (the deposit names both 25 µM and 10 µM) | 99,000 compounds, 0.83% hits;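 active means Z-score of -3 or lower, scaled per plate to the spread of control and sample wells; inactive means z-score above -3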;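 further: negative z-score means lost luminescence so less FERM oligomerization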
Candida biofilm: clotrimazole potentiators killing Candida biofilms, primary screen, with clotrimazole, Alamar Blue; C. albicans biofilm + clotrimazole; inhibition, % at 6 µM; 85,000 compounds, 0.14% hits;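 active means inhibition above 20%; inactive means inhibition below 20%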;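 further: preformed 24 hr biofilms exposed to compound for 48 hr; 0% = biofilm without compound and 100% = blank killed by clotrimazole plus chlorhexidine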
FAK inh: FAK kinase inhibitors, primary screen, biochemical; Focal adhesion kinase 1 (Homo sapiens), Q05397; 97,000 compounds, 0.84% hits; inhibition, %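 (tested at 7 µM)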; biochemical FAK kinase activity assay; in the data active means inhibition above about 19%;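 further: 0% = DMSO and 100% = reference compound high control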
Ecoli tolC: growth inhibitors of E. coli tolC mutant, primary screen, strain BW25113 ΔtolC::kan, 384-well; OD615; 65,000 compounds, 2.2% hits; AID 573, 2007; growth inhibition, % at 10 µM (by protocol);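 active means growth inhibition at or above a cutoff equal to the mean over every tested compound plus 3 SD, cut at about 60% in these data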;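 further: growth measured after 20 h incubation at 37 °C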
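System: E. coli ΔtolC::kan strain BW25113; Buffer or medium: LB broth supplemented with 50 µg/mL kanamycin; Compound: 10 µM final, single dose; Incubation: bacterial growth with compound for 20 h at 37 °C; Signal: A615 absorbance measurement; Evaluation: growth inhibition in percent.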
PostGolgi yeast: phenotypic screen on post-Golgi transport, primary screen | inhibition, % at 10 µM | post-Golgi transport phenotypic cell assay | 98,000 compounds, 0.9% hits;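 further: yeast cells grown in 1536-well plates; yeast grown about 18 h at 30C before absorbance read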
Active calls of the source: *; · = not tested or not shown. A selection: hits, their analogues and other compounds. The true share with any hit is near 6.9%. Unless noted, no stated cut-off is given here; in the data, active means inhibition above about 30%; inactive means the rest.

SMILES	PostGolgi ctrl	Pyk2 oligo antag	Candida biofilm	FAK inh	Ecoli tolC	PostGolgi yeast
COc1ccccc1-c1cc(C(F)(F)F)n2ncc(S(=O)(=O)c3ccccc3)c2n1	46*	-1.8	·	-7	·	-5
CN(C)c1ncc(S(=O)(=O)c2ccccc2)c(-c2ccc(Cl)cc2Cl)n1	25	-0.47	·	0	·	-2
Cn1c(CN2CCCC2)nc2cc(NC(=O)COc3ccc(Cl)cc3)ccc21	33*	0.36	6	0	18	3
CCn1c2ccccc2c2nnc(SCCCn3c(=O)[nH]c4ccccc43)nc21	19	-3.5*	7	0	40	-7
O=S(=O)(c1ccc2c(c1)OCCO2)N1CCC(c2nc3ccccc3s2)CC1	3	-3.1*	4	-6	1	-3
CCc1nnc(NC(=O)CSc2nnc(CNc3cccc(C)c3)n2-c2ccccc2)s1	-4	-0.96	1	2	12	4
CN(C(=O)c1ccc(C(=O)N(C)C2CCCCC2)cc1)C1CCCCC1	·	·	5	1	·	·
Cc1cn([C@H]2C=C[C@@H](CO)O2)c(=O)[nH]c1=O	·	·	-3	·	-1	·
COc1ccc(-c2cn3cccnc3n2)cc1NC(=O)c1ccc(Br)o1	24	-3.2*	·	-5	9	-21
COc1cccc(NC(=O)COC(=O)c2c3c(nc4ccccc24)CCC(C)C3)c1 (stereo unspecified)	10	-4.7*	1	-3	·	9
Cc1ccc(Cn2ccc(NC(=O)c3cc(CC(C)C)on3)n2)cc1	11	·	2	·	72*	-4
COc1ccc(-c2nnc(CSc3nc4ccccc4c(=O)n3C)o2)cc1OC	0	0.13	6	0	22	32*
N#Cc1nc(COc2ccccc2Cl)oc1NCc1cccnc1	47*	-2.3	3	-4	·	59*
CN(C)C(=O)CSc1nnc(Cc2ccccc2)n1Cc1ccco1	·	0.04	8	-3	·	·
CCOC(=O)C1CCCN(Cc2cccc(Cl)c2)C1 (stereo unspecified)	·	0.9	4	0	-1	·
CCOC(=O)Cn1c(=O)oc2cc(S(=O)(=O)N(CCN(C)C)Cc3ccccc3)ccc21	5	-0.09	10	-1	-12	5
[O-][N+]1=c2ccc(Nc3ccccc3)cc2=NC12CCCCC2	5	-1	7	-9	90*	-11
Cc1ccc(-c2nn3c(C)nnc3s2)cc1NC(=O)COc1ccc(Cl)cc1	8	·	-5	-8	-3	-6
COc1cc(/C=C(\C#N)c2nc3ccccc3[nH]2)ccc1Oc1ccc([N+](=O)[O-])cn1	2	-3.3*	·	5	·	15
CC(=O)N(C)c1ccc(OCC(O)Cn2c3ccc(Cl)cc3c3cc(Cl)ccc32)cc1 (stereo unspecified)	57*	-1.3	·	1	·	73*
COc1ccc(C2=NOC(C(=O)O)C2)cc1 (stereo unspecified)	3	1.9	·	0	·	2
CN(C)S(=O)(=O)c1ccc(NC(=O)c2cc3ccccc3o2)cc1	-1	-0.47	·	2	17	-7
Cc1nc(-c2cccc(S(=O)(=O)N3CCCCCC3)c2)cs1	16	-1.7	2	0	·	-4
COc1ccc(NS(=O)(=O)c2ccc(OC)c(OC)c2)cc1OC	7	0.68	7	·	-9	2
NC(=O)c1oc2ccccc2c1NC(=O)C1CCCCC1	11	·	21*	·	2	7
SMILES	PostGolgi ctrl	Pyk2 oligo antag	Candida biofilm	FAK inh	Ecoli tolC	PostGolgi yeast
C=CCn1cnc2c(c1=O)c1nc3ccccc3nc1n2/N=C/c1cc(OC)c(OC)c(OC)c1	2	-2.1	8	·	77*	20
Cc1nn(-c2ccccc2)c(C)c1/C=N/NC(=O)c1cc(C2CC2)[nH]n1	2	-1.9	·	12	·	-3
Cc1ccc(SC(C)C(=O)Nc2ccncc2)cc1 (stereo unspecified)	90*	1.8	4	-2	·	102*
Cn1c(CSc2nnc(SCc3ccccc3)s2)nc2ccccc21	0	-0.13	·	-2	84*	-1
O=C(NCCN1CCN(c2ccccc2F)CC1)C1c2ccccc2C(=O)N2CCc3ccccc3C12 (stereo unspecified)	2	-0.74	8	5	-1	2
NC(=O)c1cc(Cc2ccccc2)sc1NC(=O)c1ccco1	45*	-3.1*	1	·	57	9
O=C(CSc1nnc(COc2ccc(Cl)cc2)o1)N1c2ccccc2CCc2ccccc21	31*	-0.43	4	1	·	-8
CCOC(=O)c1nnn(-c2nonc2N)c1CSc1ccccc1	11	0.39	-1	0	·	-6
COC(=O)c1ccc(-n2c(C)cc(/C=N/n3cnnc3)c2C)cc1	8	1.9	1	·	6	4
O=C(Nc1nnc(SCc2ccc(F)cc2)s1)c1ccco1	7	0.33	0	3	-13	-1
CCn1cc(C(=O)NCc2ccccn2)c(=O)c2cc(F)c(N3CCN(C)CC3)cc21	10	0.09	7	·	13	1
CCOC(=O)c1c(C)c(C(=O)N2CCc3ccccc3C2)c(C)n1CC	15	0.22	11	-1	29	8
CC(CO)Nc1nc(SCc2ccccc2)nc2sc3c(c12)CCC3 (stereo unspecified)	50*	-0.12	4	-4	·	1
CCC(=O)N(CCC(c1ccco1)c1ccccc1OC)Cc1cccs1 (stereo unspecified)	28	0.58	2	1	·	6
CCCN(CCC)C(=O)CSc1nc2ccccc2c(=O)n1C1CCCC1	27	-1.6	4	2	77*	4
COc1cccc(OCc2cc(/C=N/NC(=O)c3ccn[nH]3)ccc2OC)c1	33*	-2.6	·	-1	·	-1
COc1ccc(N2CCN(c3nc(NCCc4ccc(OC)c(OC)c4)nc(OC)n3)CC2)cc1	20	-3.1*	7	-1	11	5
COc1ccc(C)cc1NC(=O)CN1CCN(S(=O)(=O)c2ccc(Cl)cc2)CC1	50*	-0.3	0	1	-4	16
Cc1n[nH]c(C)c1S(=O)(=O)N1CCCC(C(=O)NC2CCCc3ccccc32)C1 (stereo unspecified)	5	·	-5	-10	6	-1
c1cc2ccc3ccc(-n4cnnn4)c4ccc(c1)c2c34	30*	0.63	·	7	·	-7
CCc1ccc2oc(=O)cc(CN3CCC(C)CC3)c2c1	7	1.2	6	0	18	-7
O=C(COn1nnc2ccc(Cl)cc21)NC12CC3CC(CC(C3)C1)C2	52*	0.51	-1	1	·	6
Fc1ccccc1N1CCN(C(c2cccs2)c2nnnn2CCc2ccccc2)CC1 (stereo unspecified)	-4	-2	3	5	13	9
S=c1[nH]nc(-c2ccco2)n1/N=C/c1ccc(Cl)cc1Cl	39*	-0.32	·	2	·	-6
O=[N+]([O-])c1cc(Cl)cc(C2=NCCN2)c1	11	-0.45	5	2	·	1
O=[N+]([O-])c1ccc(O)c(-c2nc(-c3ccccc3)c(-c3cccs3)[nH]2)c1	45*	-2.6	·	-2	·	14
c1ccc(-c2noc(-c3cccc4ccccc34)n2)cc1	1	0.16	2	0	70*	0

Source: PubChem BioAssay (several laboratories)
